# Where “and” joins values, the source holds several entries; their conditions need not be identical. Identical values can stand only once.
# System: U2OS
# Test: Multiplex assay against U2OS
# Format: toxicity, cell-based
# Details: human
# Summary of the method: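 Per cents of healthy-nucleus cells form the tubulin, mitochondrial-mass and membrane-permeability phenotype values. Live cells were stained at seeding with Hoechst33342, BioTracker Green Microtubule Cytoskeleton Dye, MitoTracker Red and Annexin V Alexa Fluor 680. After compound addition they were imaged on a CQ1 microscope at 37°C and 5% CO2, and CellPathfinder machine-learning gating split them into Hoechst high-intensity objects or normal cells, normal cells into healthy, pyknosed or fragmented nuclei, and pyknosed cells into mitotic or apoptotic.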
# [1] = 12 h, 1 µM, compound concentration 1 uM
# [2] = 12 h, 10 µM, compound concentration 10 uM
# [3] = 24 h, 1 µM, compound concentration 1 uM
# [4] = 24 h, 10 µM, compound concentration 10 uM
# [5] = 48 h, 1 µM, compound concentration 1 uM
# [6] = 48 h, 10 µM, compound concentration 10 uM
smiles,measurement,setting,value
Cc1[nH]nc2ccc(-c3cncc(OCC(N)Cc4c[nH]c5ccccc45)c3)cc12 (stereo not given),Population Apoptotic (%),[1],44.72% and 48.45%
same,Population Fragmented Nuclei (%),[1],8.59% and 11.33%
same,Population Healthy Nuclei (%),[1],46.81% and 24%
same,Population Hoechst High Intensity Objects (%),[1],0%
same,Population Membrane Permeable-Phenotype (%),[1],2.37% and 0%
same,Population Mitotic Cells (%),[1],55.28% and 51.55%
same,Population Normal (%),[1],100%
same,Population Pyknosed Nuclei (%),[1],44.6% and 64.67%
same,Population Tubulin-Different-Phenotype (%),[1],4.73% and 0%
same,Total Cell Count,[1],361 and 150
same,Population Apoptotic (%),[2],65.77% and 68.92%
same,Population Fragmented Nuclei (%),[2],11.37% and 8.4%
same,Population Healthy Nuclei (%),[2],2.49% and 6.87%
same,Population Hoechst High Intensity Objects (%),[2],0%
same,Population Membrane Permeable-Phenotype (%),[2],0% and 22.22%
same,Population Mitochondria Different-Phenotype (%),[2],35.71% and 55.56%
same,Population Mitotic Cells (%),[2],34.23% and 31.08%
same,Population Normal (%),[2],100%
same,Population Pyknosed Nuclei (%),[2],86.15% and 84.73%
same,Population Tubulin-Different-Phenotype (%),[2],42.86% and 33.33%
same,Total Cell Count,[2],563 and 262
same,Population Apoptotic (%),[3],64.71% and 80.2%
same,Population Fragmented Nuclei (%),[3],9.73% and 13.51%
same,Population Healthy Nuclei (%),[3],38.6% and 18.24%
same,Population Hoechst High Intensity Objects (%),[3],0%
same,Population Membrane Permeable-Phenotype (%),[3],3.15% and 3.7%
same,Population Mitotic Cells (%),[3],35.29% and 19.8%
same,Population Normal (%),[3],100%
same,Population Pyknosed Nuclei (%),[3],51.67% and 68.24%
same,Population Tubulin-Different-Phenotype (%),[3],2.36% and 7.41%
same,Total Cell Count,[3],329 and 148
same,Population Apoptotic (%),[4],93.93% and 93.15%
same,Population Fragmented Nuclei (%),[4],7.63% and 5.95%
same,Population Healthy Nuclei (%),[4],4.33% and 7.14%
same,Population Hoechst High Intensity Objects (%),[4],0%
same,Population Mitochondria Different-Phenotype (%),[4],17.65% and 50%
same,Population Mitotic Cells (%),[4],6.07% and 6.85%
same,Population Normal (%),[4],100%
same,Population Pyknosed Nuclei (%),[4],88.04% and 86.9%
same,Population Tubulin-Different-Phenotype (%),[4],35.29% and 16.67%
same,Total Cell Count,[4],393 and 168
same,Population Apoptotic (%),[5],73.68% and 85.57%
same,Population Fragmented Nuclei (%),[5],8.46% and 13.19%
same,Population Healthy Nuclei (%),[5],34.14% and 19.44%
same,Population Hoechst High Intensity Objects (%),[5],0%
same,Population Mitochondria Different-Phenotype (%),[5],1.77% and 10.71%
same,Population Mitotic Cells (%),[5],26.32% and 14.43%
same,Population Normal (%),[5],100%
same,Population Pyknosed Nuclei (%),[5],57.4% and 67.36%
same,Population Tubulin-Different-Phenotype (%),[5],5.31% and 0%
same,Total Cell Count,[5],331 and 144
same,Population Apoptotic (%),[6],96.14% and 98.84%
same,Population Fragmented Nuclei (%),[6],9.73% and 10.67%
same,Population Healthy Nuclei (%),[6],29.2% and 32%
same,Population Hoechst High Intensity Objects (%),[6],0%
same,Population Membrane Permeable-Phenotype (%),[6],12.12% and 29.17%
same,Population Mitochondria Different-Phenotype (%),[6],23.23% and 35.42%
same,Population Mitotic Cells (%),[6],3.86% and 1.16%
same,Population Normal (%),[6],100%
same,Population Pyknosed Nuclei (%),[6],61.06% and 57.33%
same,Population Tubulin-Different-Phenotype (%),[6],14.14% and 16.67%
same,Total Cell Count,[6],339 and 150
O=C(NCc1cccc(O)c1)Nc1nc(-c2ccncc2)cs1,Population Apoptotic (%),[1],37.74% and 30.77%
same,Population Fragmented Nuclei (%),[1],4.64% and 3.9%
same,Population Healthy Nuclei (%),[1],83.06% and 79.22%
same,Population Hoechst High Intensity Objects (%),[1],0% and 0.65%
same,Population Membrane Permeable-Phenotype (%),[1],0.84% and 1.64%
same,Population Mitochondria Different-Phenotype (%),[1],0.28% and 9.02%
same,Population Mitotic Cells (%),[1],62.26% and 69.23%
same,Population Normal (%),[1],100% and 99.35%
same,Population Pyknosed Nuclei (%),[1],12.3% and 16.88%
same,Population Tubulin-Different-Phenotype (%),[1],1.96% and 0%
same,Total Cell Count,[1],431 and 155
same,Population Apoptotic (%),[2],52.63% and 52.17%
same,Population Fragmented Nuclei (%),[2],2.65% and 6.96%
same,Population Healthy Nuclei (%),[2],82.23% and 73.04%
same,Population Hoechst High Intensity Objects (%),[2],0.26% and 0%
same,Population Membrane Permeable-Phenotype (%),[2],1.61% and 4.76%
same,Population Mitotic Cells (%),[2],47.37% and 47.83%
same,Population Normal (%),[2],99.74% and 100%
same,Population Pyknosed Nuclei (%),[2],15.12% and 20%
same,Population Tubulin-Different-Phenotype (%),[2],2.9% and 0%
same,Population Apoptotic (%),[3],47.5% and 43.18%
same,Population Fragmented Nuclei (%),[3],2.77% and 4.12%
same,Population Healthy Nuclei (%),[3],82.47% and 73.2%
same,Population Hoechst High Intensity Objects (%),[3],0%
same,Population Membrane Permeable-Phenotype (%),[3],1.12% and 3.52%
same,Population Mitochondria Different-Phenotype (%),[3],0% and 5.63%
same,Population Mitotic Cells (%),[3],52.5% and 56.82%
same,Population Normal (%),[3],100%
same,Population Pyknosed Nuclei (%),[3],14.76% and 22.68%
same,Population Tubulin-Different-Phenotype (%),[3],0.67% and 0%
same,Total Cell Count,[3],542 and 194
same,Population Apoptotic (%),[4],44.26% and 50%
same,Population Fragmented Nuclei (%),[4],3.67% and 6.77%
same,Population Healthy Nuclei (%),[4],83.15% and 67.67%
same,Population Hoechst High Intensity Objects (%),[4],0%
same,Population Membrane Permeable-Phenotype (%),[4],1.82% and 5.56%
same,Population Mitotic Cells (%),[4],55.74% and 50%
same,Population Normal (%),[4],100%
same,Population Pyknosed Nuclei (%),[4],13.17% and 25.56%
same,Population Tubulin-Different-Phenotype (%),[4],1.82% and 1.11%
same,Population Apoptotic (%),[5],50.98% and 51.79%
same,Population Fragmented Nuclei (%),[5],4.55% and 3.91%
same,Population Healthy Nuclei (%),[5],84.92% and 77.85%
same,Population Hoechst High Intensity Objects (%),[5],0.1% and 0%
same,Population Membrane Permeable-Phenotype (%),[5],0.12% and 2.09%
same,Population Mitochondria Different-Phenotype (%),[5],0% and 3.35%
same,Population Mitotic Cells (%),[5],49.02% and 48.21%
same,Population Normal (%),[5],99.9% and 100%
same,Population Pyknosed Nuclei (%),[5],10.54% and 18.24%
same,Population Tubulin-Different-Phenotype (%),[5],1.22% and 1.26%
same,Population Apoptotic (%),[6],60.92% and 61.11%
same,Population Fragmented Nuclei (%),[6],2.84% and 9.2%
same,Population Healthy Nuclei (%),[6],84.18% and 68.71%
same,Population Hoechst High Intensity Objects (%),[6],0%
same,Population Membrane Permeable-Phenotype (%),[6],1.6% and 6.25%
same,Population Mitochondria Different-Phenotype (%),[6],0% and 18.75%
same,Population Mitotic Cells (%),[6],39.08% and 38.89%
same,Population Normal (%),[6],100%
same,Population Pyknosed Nuclei (%),[6],12.99% and 22.09%
same,Population Tubulin-Different-Phenotype (%),[6],1.24% and 0.89%
Cc1cc(NC(=O)c2cccc(NC(=O)/C=C/CN(C)C)c2)ccc1Nc1nccc(-c2cccnc2)n1,Population Apoptotic (%),[1],27.59% and 30.56%
same,Population Fragmented Nuclei (%),[1],1.96% and 1.23%
same,Population Healthy Nuclei (%),[1],90.93% and 76.69%
same,Population Hoechst High Intensity Objects (%),[1],0%
same,Population Membrane Permeable-Phenotype (%),[1],0.54% and 4%
same,Population Mitochondria Different-Phenotype (%),[1],0% and 11.2%
same,Population Mitotic Cells (%),[1],72.41% and 69.44%
same,Population Normal (%),[1],100%
same,Population Tubulin-Different-Phenotype (%),[1],1.35% and 1.6%
same,Total Cell Count,[1],408 and 163
same,Population Apoptotic (%),[2],30.59% and 26%
same,Population Fragmented Nuclei (%),[2],2.2% and 3.08%
same,Population Healthy Nuclei (%),[2],71.07% and 58.46%
same,Population Hoechst High Intensity Objects (%),[2],0%
same,Population Membrane Permeable-Phenotype (%),[2],61.06% and 84.21%
same,Population Mitotic Cells (%),[2],69.41% and 74%
same,Population Normal (%),[2],100%
same,Population Pyknosed Nuclei (%),[2],26.73% and 38.46%
same,Population Tubulin-Different-Phenotype (%),[2],71.68% and 55.26%
same,Total Cell Count,[2],318 and 130
same,Population Apoptotic (%),[3],35.71% and 38.71%
same,Population Fragmented Nuclei (%),[3],1.26% and 5.24%
same,Population Healthy Nuclei (%),[3],91.2% and 80%
same,Population Hoechst High Intensity Objects (%),[3],0%
same,Population Membrane Permeable-Phenotype (%),[3],0.79% and 4.17%
same,Population Mitotic Cells (%),[3],64.29% and 61.29%
same,Population Normal (%),[3],100%
same,Population Pyknosed Nuclei (%),[3],7.54% and 14.76%
same,Population Tubulin-Different-Phenotype (%),[3],0.79% and 1.19%
same,Total Cell Count,[3],557 and 210
same,Population Apoptotic (%),[4],56.85% and 76.53%
same,Population Fragmented Nuclei (%),[4],2.51% and 3.51%
same,Population Hoechst High Intensity Objects (%),[4],0.31% and 0%
same,Population Membrane Permeable-Phenotype (%),[4],25.44% and 41.67%
same,Population Mitochondria Different-Phenotype (%),[4],21.93% and 41.67%
same,Population Mitotic Cells (%),[4],43.15% and 23.47%
same,Population Normal (%),[4],99.69% and 100%
same,Population Pyknosed Nuclei (%),[4],61.76% and 85.96%
same,Population Tubulin-Different-Phenotype (%),[4],54.39% and 58.33%
same,Total Cell Count,[4],320 and 114
same,Population Apoptotic (%),[5],41.94% and 59.02%
same,Population Fragmented Nuclei (%),[5],4.41% and 6.54%
same,Population Healthy Nuclei (%),[5],86.07% and 73.53%
same,Population Hoechst High Intensity Objects (%),[5],0% and 0.33%
same,Population Membrane Permeable-Phenotype (%),[5],0.6% and 3.11%
same,Population Mitochondria Different-Phenotype (%),[5],0% and 7.56%
same,Population Mitotic Cells (%),[5],58.06% and 40.98%
same,Population Normal (%),[5],100% and 99.67%
same,Population Pyknosed Nuclei (%),[5],9.53% and 19.93%
same,Population Tubulin-Different-Phenotype (%),[5],1.67% and 0.89%
same,Population Apoptotic (%),[6],92.36% and 96.04%
same,Population Fragmented Nuclei (%),[6],3.57% and 4%
same,Population Healthy Nuclei (%),[6],7.14% and 15.2%
same,Population Hoechst High Intensity Objects (%),[6],0%
same,Population Mitotic Cells (%),[6],7.64% and 3.96%
same,Population Normal (%),[6],100%
same,Population Pyknosed Nuclei (%),[6],89.29% and 80.8%
same,Total Cell Count,[6],308 and 125
